Source: ChEMBL document CHEMBL1124058, “8-Aryl-and 8-cycloalkyl-1,3-dipropylxanthines: further potent and selective antagonists for A1-adenosine receptors” (J Med Chem, 1988)
pIC50: −log10 of the molar value.

Assays:
Adenosine A2 receptor = Adenosine A2 receptor (Homo sapiens, UniProt P29275+P29274); assay: Inhibition of 5'-(N-ethylcarbamoyl)adenosine-elicited stimulation of adenylate cyclase in human platelet membranes; type: cell membranes
[1] = biological target: T1, Adenosine receptor A1 (Rattus norvegicus) (UniProt P25099); assay: Antagonistic activity on N6-([3H]-phenylisopropyl)adenosine binding to rat brain membrane (Adenosine A1 receptor); type: tissue-based
T1 sequence (whole entry): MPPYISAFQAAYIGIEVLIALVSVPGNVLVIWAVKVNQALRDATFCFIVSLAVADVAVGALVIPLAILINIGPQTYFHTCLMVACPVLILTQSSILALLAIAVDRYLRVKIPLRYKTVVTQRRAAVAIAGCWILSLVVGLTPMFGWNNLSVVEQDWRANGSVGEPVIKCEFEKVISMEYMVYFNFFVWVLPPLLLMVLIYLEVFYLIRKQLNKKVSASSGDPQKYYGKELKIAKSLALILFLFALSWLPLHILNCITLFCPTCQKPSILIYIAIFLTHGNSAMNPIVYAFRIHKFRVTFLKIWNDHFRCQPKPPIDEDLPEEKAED

[2] = Solubility in water at PH 7.4 in the presence of Tris.HCl buffer; type: physicochemical
Summary of the method: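 Aqueous solubility measured in Tris-HCl buffer, pH 7.4.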

[3] = biological target: T1, Adenosine receptor A1 (Rattus norvegicus); assay: Antagonistic activity against N6-([3H]-phenylisopropyl)adenosine binding to rat brain membrane (Adenosine A1 receptor); type: tissue-based
Summary of the method: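 Competition binding against 1 nM N6-([3H]phenylisopropyl)adenosine at A1 receptors in rat cerebral cortical membranes. A range of xanthine concentrations was tested in triplicate in at least two separate experiments. Values are means with 95% confidence limits.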

[4] = biological target: Adenosine A2 receptor (Cavia porcellus); assay: Inhibition of stimulation of adenylate cyclase in guinea pig brain slices at A2 receptor (2-chloroadenosine-elicited accumulations of cyclic AMP)

SMILES	Kb (Adenosine A2 receptor) [µM]	Kb [1] [µM]	solubility [2] [µM]	Kb [3] [µM]	pIC50 [4]
CCCn1c(=O)c2nc(-c3ccc(OCC(N)=O)cc3O)[nH]c2n(CCC)c1=O	1.2	0.0065	5600	–	–
CCCn1c(=O)c2nc(-c3ccc(OCC(=O)O)cc3O)[nH]c2n(CCC)c1=O	2	0.037	1100	–	–
CCCn1c(=O)c2nc[nH]c2n(CCC)c1=O	–	–	1600	0.71	–
CCCn1c(=O)c2[nH]c(-c3ccccc3)nc2n(CCC)c1=O	–	–	18	–	–
CCCn1c(=O)c2nc(-c3ccc(C(N)=O)cc3)[nH]c2n(CCC)c1=O	0.054	0.012	–	–	7.14
CCCn1c(=O)c2nc(-c3ccc(OCC(=O)NCCN)cc3O)[nH]c2n(CCC)c1=O	0.14	0.0024	710	–	–
CCCn1c(=O)c2nc(-c3ccc(OCC(=O)NCCN(C)C)cc3O)[nH]c2n(CCC)c1=O	0.077	0.0084	–	–	–
CCCn1c(=O)c2nc(C3CCCCC3)[nH]c2n(CCC)c1=O	0.19	–	74	–	–
CCCn1c(=O)c2[nH]c(-c3ccc(C(N)=O)cc3)nc2n(CCC)c1=O	–	–	5	–	–
CCCn1c(=O)c2[nH]c(C3CCCC3)nc2n(CCC)c1=O [1,3-DIPROPYL-8-CYCLOPENTYLXANTHINE [DPCPX]]	–	–	31	–	–
CCCn1c(=O)c2nc(-c3ccc(O)cc3O)[nH]c2n(CCC)c1=O	–	0.0025	–	–	–
CCCn1c(=O)c2[nH]c(-c3ccc(O)cc3O)nc2n(CCC)c1=O	–	–	11	–	–
CCCn1c(=O)c2nc(-c3ccc(O)cc3)[nH]c2n(CCC)c1=O	–	0.0035	–	–	–
CCCn1c(=O)c2nc(-c3ccc(OCC(=O)OCC)cc3O)[nH]c2n(CCC)c1=O	3.8	0.031	–	–	–
CCCn1c(=O)c2nc(-c3ccc(C(=O)NCC(=O)OC)cc3)[nH]c2n(CCC)c1=O	0.24	0.038	–	–	–
CCCn1c(=O)c2nc(C3CCNCC3)[nH]c2n(CCC)c1=O	6.9	0.62	–	–	–
CCCn1c(=O)c2nc(-c3ccc(OCC(=O)NCCc4ccc(O)cc4)cc3O)[nH]c2n(CCC)c1=O	4.4	0.016	–	–	–
CCCn1c(=O)c2nc(-c3ccc(OCC(=O)NCCc4c[nH]cn4)cc3O)[nH]c2n(CCC)c1=O	2.4	0.1	–	–	–
CCCn1c(=O)c2nc(-c3cnccn3)[nH]c2n(CCC)c1=O	3.6	0.6	–	–	–
CCCn1c(=O)c2nc(CC3CCCCC3)[nH]c2n(CCC)c1=O	2.7	0.039	–	–	–
CCCn1c(=O)c2[nH]c(-c3ccc(OC)cc3O)nc2n(CCC)c1=O	0.18	0.0046	18	–	6.01
CCCn1c(=O)c2nc(-c3ccc(C(=O)O)cc3)[nH]c2n(CCC)c1=O	–	0.2	180	–	–
CCCn1c(=O)c2nc(-c3ccc(OC)cc3)[nH]c2n(CCC)c1=O	–	0.0037	14	–	–
CCCn1c(=O)c2nc(CC3CCCC3)[nH]c2n(CCC)c1=O	1.9	–	–	0.016	–
CCCn1c(=O)c2nc(-c3ccccc3)[nH]c2n(CCC)c1=O	–	0.01	–	–	–
